MrgX1 ag = agonists of human MrgX1 receptor | hit rate 0.44% among 310,000 | AID 588627 | Q96LB2 | MrgX1-HEK293 cells, Fluo-4 calcium fluorescence, agonist mode; active compounds read high | B-score at 10 µM;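 active means calcium response B-score plate-corrected fluorescence ratio at least 3 library SD, with starting fluorescence B-score inside 5 SD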
Target sequence (Q96LB2 whole entry, looked up): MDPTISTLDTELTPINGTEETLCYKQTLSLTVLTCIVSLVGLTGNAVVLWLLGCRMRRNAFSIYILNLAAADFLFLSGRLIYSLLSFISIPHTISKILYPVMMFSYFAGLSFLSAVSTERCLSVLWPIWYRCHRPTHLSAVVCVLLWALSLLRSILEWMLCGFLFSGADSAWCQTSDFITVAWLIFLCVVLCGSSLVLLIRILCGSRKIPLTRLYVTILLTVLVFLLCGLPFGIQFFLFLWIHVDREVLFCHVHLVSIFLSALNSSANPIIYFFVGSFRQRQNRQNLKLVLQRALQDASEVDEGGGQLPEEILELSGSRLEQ
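Assay system: MrgX1-expressing HEK293 cells / Amount: fifteen thousand cells per well / Doses: test compound in the initial addition of three / Timing: cells plated overnight, dye loaded 0.5 h 37 °C, 0.5 h room temperature / Technique: kinetic calcium dye fluorescence, Fluo-4 NW / Control set: positive and negative controls per plate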
RGS4 block = human RGS4 inhibition | hit rate 0.45% among 310,000 | AID 463165 | B-score at 10 µM | HEK293 M3R/RGS4 inducible, Fluo-4 calcium flux; active compounds read high; triggered by carbachol at its EC20;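 active means B-score, a plate-corrected calcium signal, over three deviations above library mean, with baseline fluorescence within five deviations of library mean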;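 further: RGS4 expression induced by doxycycline in cells with stable M3 receptor; B-score is computed from the integrated fluorescence ratio over baseline after carbachol; higher B-score means a larger calcium signal and so more RGS4 inhibition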
Target sequence (P49798 whole entry, looked up): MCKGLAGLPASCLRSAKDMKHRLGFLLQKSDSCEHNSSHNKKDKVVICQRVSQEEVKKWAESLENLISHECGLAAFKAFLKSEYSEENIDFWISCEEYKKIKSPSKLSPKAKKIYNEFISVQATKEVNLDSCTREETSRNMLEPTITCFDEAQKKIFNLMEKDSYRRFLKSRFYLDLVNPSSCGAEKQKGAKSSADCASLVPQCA
MrgX1 allo act = allosterically activates human MrgX1 receptor signaling; MrgX1-HEK293, Fluo-4 calcium flux, FDSS; active compounds read high; B-score at 10 µM; hit rate 0.63% among 310,000;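 active means plate-corrected calcium response at least 3 library SD above typical, normal starting fluorescence, not activating the receptor alone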;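 further: compound read alongside a low EC10 to EC30 dose of BAM8-22 agonist; peak minus trough fluorescence over baseline measured at the second addition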
RGS4 act = potentiators or activators of RGS4; AID 463111; B-score at 10 µM; hit rate 0.92% among 310,000; HEK293 M3R/inducible RGS4, carbachol calcium flux Fluo4; active compounds read low;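 active means B-score of the integrated calcium signal more than 4 SD below the library mean, with starting fluorescence not abnormally high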;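 further: negative B-score means reduced calcium response which marks RGS4 activation or potentiation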
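Reagent: ECmax carbachol challenge; Test system: M3R-expressing HEK293 line, RGS4 induced by doxycycline; Schedule: overnight RGS4 induction, 30 min dye load 37 °C, 20 min compound RT; Detection: calcium dye Fluo4 fluorescence; Read-out: Agonist-evoked peak-minus-minimum fluorescence over baseline, integrated ratio, B score.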
MrgX1 antag = blocks BAM8-22 activation of human MrgX1 receptor; hit rate 1.3% among 310,000; Q96LB2; B-score at 10 µM; MRGX1-HEK293 calcium flux, Fluo-4, BAM8-22 antagonism; active compounds read low;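 active means calcium-response B-score plate-corrected more than 3 library SD below zero, starting fluorescence within 5 deviations, no agonist response on first addition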;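 further: peak minus trough fluorescence over baseline after final BAM8-22 challenge near maximal dose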
MrgX1 ant reconf = human MrgX1 receptor antagonism, re-confirmation screen | MrgX1-HEK293, BAM8-22 calcium flux, Fluo-4; active compounds read low | shares compounds with MrgX1 antag | hit rate 19% among 2,300 | remaining BAM8-22 calcium response % of control (active compounds read low), % at 10 µM;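 active means remaining agonist calcium response no higher than 100% minus 3 SD of agonist-only control wells, with starting fluorescence near control levels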;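 further: agonist BAM8-22 given at a near maximal EC90 to ECmax level; peak minus minimum fluorescence divided by baseline after agonist addition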
HEK293 Ca flux = counter-screen for MrgX1 antagonists: effect in parental HEK293 cells; fluorescence ratio F(max-min)/F0 at 10 µM; shares compounds with MrgX1 antag; Fluo-4 calcium fluorescence, FDSS; hit rate 2% among 4,000;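 active means duplicate-averaged calcium fluorescence ratio at least three times the standard deviation of buffer wells, a nonspecific response in parental cells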
HEK293 Ca counter = MrgX1 allosteric activator counter-screen hit in parental HEK293 cells | shares compounds with MrgX1 antag | parental HEK293 calcium flux, Fluo-4 fluorescence ratio; active compounds read high | fluorescence ratio F(max-min)/F0 at 10 µM | hit rate 0.4% among 4,000;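 active means calcium fluorescence ratio, averaged over duplicates, at least 3 SD of the buffer-well ratio, meaning a nonspecific response in receptor-free cells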;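 further: untransfected parental HEK293 lacking MrgX1 used as counterscreen for MrgX1 allosteric activators; fluorescence change taken during the second addition on a kinetic imager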
HEK293 Ca cntr2 = counter-screen for MrgX1 activators: effect in parental HEK293 cells; shares compounds with MrgX1 antag; Fluo-4 calcium fluorescence (FDSS); active compounds read high; fluorescence ratio F(max-min)/F0 at 10 µM; hit rate 8.7% among 4,000; AID 624115;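 active means calcium fluorescence ratio at least three times the spread of buffer wells, meaning a non-specific response in parental cells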
Active calls of the source: *; i = inactive; . = not tested or not shown. Hits are enriched below; roughly 3.5% of the tested compounds scored in any of these assays.

SMILES	MrgX1 ag	RGS4 block	MrgX1 allo act	RGS4 act	MrgX1 antag	MrgX1 ant reconf	HEK293 Ca flux	HEK293 Ca counter	HEK293 Ca cntr2
N#Cc1nc(Cc2ccccc2)oc1NCCN1CCOCC1	i	i	i	i	-7.5*	i	i	i	i
CC(/C=N\N1CCN(c2ccc(Cl)cc2)CC1)=C\c1ccccc1	i	i	i	i	i	.	.	.	.
O=C(CCc1ccccc1)NC1CCSC1=O (stereo not drawn)	i	i	i	i	-6.1*	i	i	i	i
COc1cccc(NC(=O)CNC(=O)c2ccc(F)cc2)c1	i	.	i	.	i	.	.	.	.
CCN(CC)C(=O)c1[nH]cnc1C(=O)Nc1ccc(OC)cc1	i	i	i	i	i	.	.	.	.
COc1ccc(C)cc1NC(=O)c1nnn(Cc2cc(C)ccc2C)c1N	i	i	i	i	-5.2*	i	i	i	i
Cc1ccc(OCC(=O)NNC(=O)c2cc3ccccc3o2)cc1	i	i	i	i	i	.	.	.	.
O=C(COc1ccc(Br)cc1)NN1C(=O)c2ccccc2C1=O	i	i	i	i	i	.	.	.	.
CCOC(=O)c1ccc(NC(=S)NCCc2ccccc2F)cc1	i	i	i	i	-6.2*	67%*	i	i	i
O=C(Nc1ccc2c(c1)OCO2)N1CCN(c2ccc(F)cc2)CC1	i	i	i	i	-4.7*	83%*	i	i	i
O=C(NC1CC1)c1cc2c(s1)-c1ccccc1OC2	i	i	i	i	-5.2*	i	i	i	i
O=C(CCCOc1ccc(Cl)cc1Cl)N1CCN(c2ccccn2)CC1	i	i	i	i	-5.2*	i	i	i	i
CCc1ccc(NC(=O)Cc2ccc(NC3=NC4CS(=O)(=O)CC4S3)cc2)cc1 (stereo not drawn)	i	i	i	i	-6.1*	i	i	i	i
CCOc1ccc(N(CC(=O)NC2CCCC2)S(=O)(=O)c2c(C)noc2C)cc1	i	i	i	i	-4.8*	65%*	i	i	i
Cc1ccccc1N1C(=O)CSC1=C(C#N)C#N	i	i	i	i	i	.	.	.	.
CN(C)CCCC(C)(O)C(Cc1ccccc1)c1ccccc1 (stereo not drawn)	i	i	i	i	-6.5*	i	i	i	i
Cc1cc(=O)c2ccccc2s1	i	i	i	i	i	.	.	.	.
COc1ccccc1-c1nnc(SC2CCc3ccccc3NC2=O)s1 (stereo not drawn)	i	i	i	i	-6.4*	i	i	i	i
O=[N+]([O-])c1ccc(N2CCN(S(=O)(=O)c3ccc(Cl)c(Cl)c3)CC2)cc1NCCN1CCOCC1	i	i	i	i	i	.	.	.	.
COc1cc(-c2ncc3ccccn23)cc(OC)c1OC	i	i	i	i	i	.	.	.	.
Cc1ccc2nc(SCC(=O)Nc3ccc(C)c(Cl)c3)nc(=O)n2c1	i	i	i	i	i	.	.	.	.
CCOC(=O)N1CCN(C(=O)CCCn2c(=O)[nH]c3ccccc3c2=O)CC1	i	i	i	i	-7.4*	i	i	i	i
Cc1cc(OCC(=O)N[C@@H](Cc2c[nH]c3ccccc23)C(=O)O)c2c(C)c(C)c(=O)oc2c1	i	i	i	i	i	.	.	.	.
COc1ccc(-c2nc3ccccc3c(=O)n2CCOc2ccccc2C)cc1	i	i	i	i	-7*	i	i	i	i
CC(OC(=O)c1ccc(Cl)c(S(=O)(=O)N2CCOCC2)c1)C(=O)NC1CCCCC1C (stereo not drawn)	i	i	i	i	i	.	.	.	.
SMILES	MrgX1 ag	RGS4 block	MrgX1 allo act	RGS4 act	MrgX1 antag	MrgX1 ant reconf	HEK293 Ca flux	HEK293 Ca counter	HEK293 Ca cntr2
CN(C)C(CNC(=O)CCc1nc2sc3c(c2c(=O)[nH]1)CCCC3)c1ccccc1 (stereo not drawn)	i	i	i	i	-6.5*	i	i	i	i
CN(C)/C=C(\C#N)c1nc2ccccc2[nH]1	i	i	i	i	i	.	.	.	.
CCOc1cnc(-c2ccc(OC)cc2)o1	i	i	i	i	-4.6*	i	i	i	i
CCOc1cc(-c2c(C#N)c(N)nc3c2CCCC3C)ccc1O (stereo not drawn)	i	i	i	i	-4.7*	i	i	i	i
O=C1Nc2c(c(=O)[nH]c(=O)n2-c2ccccc2)C(C(F)(F)F)(C(F)(F)F)N1	i	i	i	i	i	.	.	.	.
COc1cc(O)c2c(c1)OC(C)(C)CC2=O	i	i	i	i	-10*	i	i	i	i
C=CCN(Cc1ccc(OC)c(OC)c1)C(=O)N1CCOCC1	i	i	i	i	i	.	.	.	.
CCn1c(Cc2cccs2)nnc1SCC(=O)NC1CC1	i	i	i	i	i	.	.	.	.
Clc1cccc(-c2noc3ncnc(Nc4ccc5c(c4)OCO5)c23)c1	i	i	i	i	i	.	.	.	.
CC1CC(C)CN(C(=O)CCS(=O)(=O)c2ccc3c(c2)NC(=O)CS3)C1 (stereo not drawn)	i	i	i	i	i	.	.	.	.
O=c1oc2cc(O)ccc2cc1-c1nc2c(s1)CCc1ccccc1-2	i	.	i	.	i	.	.	.	.
O=C(COC(=O)c1ccco1)Nc1nc2ccc([N+](=O)[O-])cc2s1	i	i	i	i	i	.	.	.	.
CCOC(=O)c1cc(-c2ccccc2)n(Cc2cc(CC)no2)n1	i	i	i	i	-5.5*	i	i	i	i
CCCN(Cc1ccc(N(C)C)cc1)CC1CC1	i	i	i	i	i	.	.	.	.
CCCCNc1c(-c2ccc(SC3CCCCC3)cc2)nc2ccccn12	i	i	i	i	i	.	.	.	.
CCC(C(=O)N1CCN(c2ncccn2)CC1)c1ccccc1 (stereo not drawn)	i	i	i	i	-4.6*	i	i	i	i
Cc1ccc(C(=O)Nc2cc(C)nn2CCC#N)cc1	i	i	i	i	i	.	.	.	.
